# In ChEMBL document CHEMBL3091462 (J Nat Prod, 2013):
# Calls of active or inactive are those of the source. The rule behind the calls is not given here.
# Legend:
# SW-620 [1] = assay: Cell cycle arrest in human SW620 cells assessed as accumulation at S phase at 0.5 uM after 48 hrs using propidium iodide staining by flow cytometry (reference value: 43.1 +/- 1%); assay type: functional
# SW-620 [2] = assay: Cell cycle arrest in human SW620 cells assessed as accumulation at S phase at 1 uM after 48 hrs using propidium iodide staining by flow cytometry (reference value: 43.1 +/- 1%); assay type: functional
# HCT-116 [3] = assay: Induction of apoptosis in human HCT116 cells assessed as reduction of Bcl-2 protein expression at 0.1 to 10 uM after 24 hrs by immunoblotting; assay type: functional, cell-based
# Procedure, shortened: (§1)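 HCT-116 or SW-620 cells treated with 0–10 μM for 24 h, lysed, and run on 15% SDS-PAGE immunoblots. Probed for Bcl-2 (1:1000), Bax (1:500), caspase-9/-3 and their cleaved forms (1:1000), and β-actin (1:1000). Bands quantified by densitometry; means ± SD of three experiments in duplicate.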
# SW-620 [4] = assay: Cell cycle arrest in human SW620 cells assessed as accumulation at S phase at 10 uM after 48 hrs using propidium iodide staining by flow cytometry (reference value: 43.1 +/- 1%); assay type: functional
# HCT-116 [5] = assay: Induction of apoptosis in human HCT116 cells assessed as increase of expression of cleaved caspase-9 and caspase-3 after 24 hrs by immunoblotting; assay type: functional, cell-based; procedure, shortened: as §1
# HCT-116 [6] = assay: Induction of apoptosis in human HCT116 cells assessed as increase of Bax protein expression after 24 hrs by immunoblotting; assay type: functional, cell-based; procedure, shortened: as §1
# SW-620 [7] = assay: Induction of apoptosis in human SW620 cells assessed as increase of expression of cleaved caspase-9 and caspase-3 after 24 hrs by immunoblotting; assay type: functional, cell-based; procedure, shortened: as §1
# HCT-116 [8] = assay: Cell cycle arrest in human HCT116 cells assessed as accumulation at G0/G1 phase at 0.1 uM after 48 hrs using propidium iodide staining by flow cytometry (reference value: 56.7 +/- 1.9%); assay type: functional
# HCT-116 [9] = assay: Decrease of cyclin A expression in human HCT116 cells after 24 hrs by immunoblotting; assay type: functional, cell-based
# Procedure, shortened: (§2)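 HCT-116 or SW-620 cells exposed to 0–10 μM for 24 h. Cells lysed in Tris/NaCl/EDTA/1% Triton X-100 buffer with protease and phosphatase inhibitors at 4 °C, protein measured by BCA. Lysates run on 10–12.5% SDS-PAGE and immunoblotted, ECL detection. Cdk2, cyclin A and cyclin E antibodies used at 1:500; β-actin as loading control.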
# HCT-116 [10] = assay: Antitumor activity against human HCT116 cells xenografted in BALB/c-nude mouse assessed as reduction of tumor volume at 100 mg/kg, po administered every other day from day 2 to 21; assay type: functional, organism-based; parameters: dose 100 mg/kg
# Procedure, shortened: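 Male BALB/c-nude mice; 2 × 10^6 tumour cells in 0.2 mL PBS injected intradermally into the flank on day 0, n = 10 per group. Oral dosing every other day for 3 weeks, starting 2 days after inoculation. Caliper tumour volume = (width)2 × length/2, measured periodically. Tumours excised and weighed at day 21. Means ± SE.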
# SW-620 [11] = assay: Effect on Cdk inhibitor gene expression in p53 deficient human SW620 cells at 0.5 to 10 uM after 24 hrs by immunoblotting; assay type: functional, cell-based
# HCT-116 [12] = assay: Cell cycle arrest in human HCT116 cells assessed as accumulation at S phase at 10 uM after 48 hrs using propidium iodide staining by flow cytometry (reference value: 36.3 +/- 1.7%); assay type: functional
# SW-620 [13] = assay: Decrease of cyclin E expression in human SW620 cells after 24 hrs by immunoblotting; assay type: functional, cell-based; procedure, shortened: as §2
# HCT-116 [14] = assay: Cell cycle arrest in human HCT116 cells assessed as accumulation at G2/M phase at 0.5 uM after 48 hrs using propidium iodide staining by flow cytometry (reference value: 7.1 +/- 0.3%); assay type: functional
# HCT-116 [15] = assay: Cell cycle arrest in human HCT116 cells assessed as accumulation at S phase at 5 uM after 48 hrs using propidium iodide staining by flow cytometry (reference value: 36.3 +/- 1.7%); assay type: functional
# SW-620 [16] = assay: Cell cycle arrest in human SW620 cells assessed as accumulation at G0/G1 phase at 0.5 uM after 48 hrs using propidium iodide staining by flow cytometry (reference value: 47.8 +/- 1.2%); assay type: functional
# SW-620 [17] = assay: Increase of p21 expression in human SW620 cells at 0.5 to 10 uM after 24 hrs by immunoblotting; assay type: functional, cell-based
# Procedure, shortened: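 HCT-116 or SW-620 cells treated with 0–10 μM for 24 h. Lysates probed for p21 by SDS-PAGE immunoblotting with ECL detection; β-actin as loading control.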
# SW-620 [18] = assay: Cytotoxicity against human SW620 cells assessed as cell death at 2 uM after 48 hrs; assay type: functional, cell-based
# Procedure, shortened: (§3)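 Cells seeded at 10^5 per well in RPMI 1640/10% FBS at 37 °C. Subconfluent cells exposed to 0, 0.1, 0.5, 1, 2, 5 or 10 μM for 48 h, or to 10 μM for 24, 48 and 72 h; ethanol vehicle, at most 0.01% v/v final. Cells trypsinized and counted by hemocytometer. Viability as % of control, means ± SD, three experiments in triplicate.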
# SW-620 [19] = assay: Cytotoxicity against human SW620 cells after 24 to 72 hrs; assay type: functional, cell-based; procedure, shortened: as §3
# HCT-116 [20] = assay: Cell cycle arrest in human HCT116 cells assessed as accumulation at G0/G1 phase at 1 uM after 48 hrs using propidium iodide staining by flow cytometry (reference value: 56.7 +/- 1.9%); assay type: functional
# SW-620 [21] = assay: Cytotoxicity against human SW620 cells assessed as cell viability at 0.1 to 2 uM after 24 to 72 hrs; assay type: functional, cell-based; procedure, shortened: as §3
# HCT-116 [22] = assay: Cell cycle arrest in human HCT116 cells assessed as accumulation at G2/M phase at 5 uM after 48 hrs using propidium iodide staining by flow cytometry (reference value: 7.1 +/- 0.3%); assay type: functional
# SW-620 [23] = assay: Cell cycle arrest in human SW620 cells assessed as accumulation at G2/M phase at 1 uM after 48 hrs using propidium iodide staining by flow cytometry (reference value: 9.1 +/- 0.3%); assay type: functional
# SW-620 [24] = assay: Cell cycle arrest in human SW620 cells assessed as accumulation at G2/M phase at 5 uM after 48 hrs using propidium iodide staining by flow cytometry (reference value: 9.1 +/- 0.3%); assay type: functional
# HCT-116 [25] = assay: Cell cycle arrest in human HCT116 cells assessed as accumulation at G2/M phase at 1 uM after 48 hrs using propidium iodide staining by flow cytometry (reference value: 7.1 +/- 0.3%); assay type: functional
# HCT-116 [26] = assay: Induction of apoptosis in human HCT116 cells expressing p21 siRNA assessed as increase of expression of cleaved caspase-9 and caspase-3 at 10 uM after 24 hrs by immunoblotting; assay type: functional, cell-based
# Procedure, shortened: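 Cells transfected with 100 nM scrambled or p21 siRNA for 4 h, then grown 24 h in complete medium and treated with 10 μM for 24 h. p21, caspase-9/-3 and cleaved forms analysed by 15% SDS-PAGE immunoblot with densitometry. Means ± SD, three experiments in triplicate.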
# HCT-116 [27] = assay: Cell cycle arrest in human HCT116 cells assessed as accumulation at S phase at 1 uM after 48 hrs using propidium iodide staining by flow cytometry (reference value: 36.3 +/- 1.7%); assay type: functional
# [28] = Cytotoxicity against human CCD-112CoN cells assessed as cell viability up to 10 uM after 24 to 72 hrs; assay type: cell-based; procedure, shortened: as §3
compound,measurement,setting,value
CC(C)c1cccc(=O)c(O)c1 [HINOKITIOL],Activity,SW-620 [1],43.3%
same,Activity,SW-620 [2],47.7%
same,Activity,HCT-116 [3],Active
same,Activity,SW-620 [4],87%
same,Activity,HCT-116 [5],Dose-dependent effect
same,Activity,HCT-116 [6],Dose-dependent effect
same,Activity,SW-620 [7],Dose-dependent effect
same,Activity,HCT-116 [8],58.1%
same,Activity,HCT-116 [9],Dose-dependent effect
same,Activity,HCT-116 [10],Active
same,Activity,SW-620 [11],inactive
same,Activity,HCT-116 [12],53.8%
same,Activity,SW-620 [13],Dose-dependent effect
same,Activity,HCT-116 [14],8%
same,Activity,HCT-116 [15],43.5%
same,Activity,SW-620 [16],48.3%
same,Activity,SW-620 [17],Active
same,Activity,SW-620 [18],Active
same,IC50,SW-620 [19],4.4 µM
same,growth inhibition (GI),SW-620 [19],Dose-dependent effect
same,Activity,HCT-116 [20],55.1%
same,Activity,SW-620 [21],Active
same,Activity,HCT-116 [22],11.9%
same,Activity,SW-620 [23],6.8%
same,Activity,SW-620 [24],7.2%
same,Activity,HCT-116 [25],7.7%
same,Activity,HCT-116 [26],inactive
same,Activity,HCT-116 [27],37.2%
same,Activity,[28],Non-toxic
